Laboratory results taken from ChEMBL document CHEMBL4513216, “Probing the Open Global Health Chemical Diversity Library for Multistage-Active Starting Points for Next-Generation Antimalarials” (ACS Infect Dis, 2020).

Test: Toxicity liver stage against HepG2, at 10uM
Format: cell-based
Set-up: test concentration 10 uM, cell line HepG2-A16-CD81EGFP
Details: human, HepG2-A16-CD81EGFP cells; read-out: INHIBITION
In short: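 Uninfected HepG2-A16-CD81EGFP cells, 3 × 10^3 per well, 1536-well, plated on prespotted compound at 10 μM final, parasite-free screening media added to match infected plates; puromycin 10 μM positive, DMSO 0.5% negative; run in parallel with 48 h PbLuc assay at 37 °C, 5% CO2; viability by CellTiter-Glo luminescence, normalized to controls.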

Structure (SMILES)	cytotoxicity at 10 µM [%]
Cc1ccc2c(c1)C1(CCNCC1)CN2C(=O)C(C)C	-77
Cc1cscc1C(=O)N1CCCC1CC(=O)c1cnn(C)c1 (stereo unspecified)	-3.4
Cc1ncsc1C(=O)N(C)CCc1ccncc1	-3.81
COCC1CN(C(=O)Nc2cc(Cl)ccc2F)CCO1 (stereo unspecified)	10.7
O=C(O)c1nnn(Cc2cccc(C(F)(F)F)c2)c1-c1cccnc1	6.46
CC(C)c1ccc(C#N)c(N2CC(C)(C)[C@@](C)(O)C2)n1	2.71
O=C(C1CCS(=O)(=O)CC1)N1C[C@@H]2CC[C@H]1CN(Cc1ccccc1)C2	-2.22
CCN1CCN(S(=O)(=O)c2cc(Cl)c(Cl)cc2C)CC1	2.28
CCN1CCOCC12CCN(C(=O)C1CCC1)CC2	-1.39
COc1ccc(C2(NCc3noc(C4CC4)n3)CCOCC2)cc1	-6.44
COC(=O)N1CCCCC1C(=O)N1CCC(c2ccncc2)CC1 (stereo unspecified)	11.7
COc1nn(C)c2c1CCCN(C(=O)c1cccs1)C2	8.36
CCc1nc2n(n1)CC(NCc1cc3ccccc3o1)CC2 (stereo unspecified)	3.77
CN(CCCNC(=O)CN1CCS(=O)(=O)CC1)c1ccccc1	-4.65
c1cc(-c2c[nH]c([C@@H]3COCCN3CC3CC3)n2)ccn1	6.82
O=C(c1cccnc1)N1CCc2c(nc(N3CCCC3)[nH]c2=O)C1	4.51
CC(C1CCN(Cc2c(Cl)cncc2Cl)CC1)N1CCN(C)CC1 (stereo unspecified)	-12.2
Cn1ccnc1CN1CCC(Cn2cc(-c3ccncc3)nn2)CC1	-4.5
CN(Cc1ncnn1C)C(=O)Nc1ccc(OC(F)F)cc1	-0.778
CN(C)CC1CSCCCN1C(=O)Nc1ccc(C(C)(C)C)cc1 (stereo unspecified)	6.79
O=C1c2ncccc2C(CCO)N1Cc1ccccc1 (stereo unspecified)	-4.26
C[C@@H]1CN(C2CCOCC2)C[C@]12CCN(c1cccnc1)C2=O	5.95
Cc1cccc(C(C(=O)NCC2(Cn3nc(C)cc3C)CC2)N(C)C)c1 (stereo unspecified)	2.18

Structure (SMILES)	cytotoxicity at 10 µM [%]
Cc1cccc(OC2CCN(c3nc(N)nc4[nH]cnc34)CC2)c1	35.4
CCC(CO)N(C/C(C)=C/c1ccco1)Cc1ccsc1 (stereo unspecified)	1.12
Cc1nccc(C(=O)N2CCOC(c3nc(C(C)C)n[nH]3)C2)n1 (stereo unspecified)	-15.7
Cc1cnn(CCNCC(O)COc2ccc(Cl)cc2)c1 (stereo unspecified)	-12.6
Cc1[nH]nc(CCC(=O)NCC2COc3ccccc3C2)c1C (stereo unspecified)	-43.4
CC(C)(C)n1ncc2c1NC(=O)CC2c1ccc(OCC(N)=O)cc1 (stereo unspecified)	20.6
N#CC1(NC(=O)c2cc(Cl)ccc2OC(F)F)CCOCC1	7.48
Fc1ccc(-c2nc(CN3CCn4c(nnc4C4CC4)C3)co2)cc1	-7.72
CCN1C(=O)CCC12CCCN(Cc1nccs1)CC2 (stereo unspecified)	-0.413
COc1cccc(CNC(=O)c2nc3c(o2)CN(S(C)(=O)=O)C3)c1	8.65
O=C(CNCC1(O)CCCN(Cc2cccc(F)c2F)C1=O)NC1CC1 (stereo unspecified)	-4.02
CC(=O)N1CCc2nnc(C3CCCN3CC3CCCCC3)n2CC1 (stereo unspecified)	-1.54
Cc1ccccc1CNC(Cn1cncn1)c1ccccc1 (stereo unspecified)	-1.45
CN(CCc1ccncc1)C(=O)c1sccc1OC(F)F	-9.32
CC(C)S(=O)(=O)CC(=O)NCC(Cc1ccc(F)cc1)C(N)=O (stereo unspecified)	6.75
CCCNC(=O)CCNC1CSCCc2ccccc21 (stereo unspecified)	-0.421
COCCOCC(C)NC(=O)COc1nn(C)c2nc(C)cc(C)c12 (stereo unspecified)	-3.85
Cc1csc(CN2CC[C@H]3C[C@H](c4ccncn4)O[C@@H]3C2)n1	-148
c1ccc(-c2noc3c2CN(CC2CC2)CC3)cc1	-13.2
CC(C)C(=O)NCC(=O)N1CCC2(CC1)c1ccccc1[C@@H](N)[C@@H]2O	0.174
CC(C)COCCC(=O)Nc1cccnc1-n1cncn1	1.28
CCC[C@H]1CN(Cc2ccc(N(C)C)nc2)C[C@@H]1NC(=O)CCOC	15.5
Cc1noc(C)c1Cn1cc(I)cc(C)c1=O	4.92

Structure (SMILES)	cytotoxicity at 10 µM [%]
CC(C)c1nc2cc(NC(=O)c3n[nH]c4c3CCC4)ccc2n1C	-5.37
CC(C)(C)c1n[nH]c(C2CN(C(=O)c3cc(C4CC4)on3)CCO2)n1 (stereo unspecified)	-15.8
c1csc(CN2CCc3ncnc(C4CCOC4)c3CC2)c1 (stereo unspecified)	8.01
COCCSCC(=O)NCc1ccnc(N(C)C)c1	9.88
O=C(CC1CC1)N[C@@H]1CN(Cc2ccccn2)C[C@@H]2CCCO[C@@H]21	6.09
Nc1nccc(C2CCN(c3cnccn3)C2)n1 (stereo unspecified)	1.43
O=C(CCn1cc(Cl)cn1)Nc1nncs1	-9.61
CN(CCO)C1CCN(c2ncc3c(n2)CCN3c2ccccc2)CC1	-2.3
Cc1n[nH]c(C)c1CCC(=O)N1CCC(O)(CN2CCN(C)CC2)C1 (stereo unspecified)	-6.13
CN1CCCCC1c1ccc(-n2ccnc2)nc1 (stereo unspecified)	5.01
Cc1nnc([C@@H]2C[C@H]3CN(C4CCC4)C[C@H]3O2)[nH]1	8.89
O=C(NC1CCN(c2ccc(-c3ccccc3F)nn2)C1)C1CCC1 (stereo unspecified)	26
O=C(COc1coc(CN2CCCCC2)cc1=O)Nc1ccccc1Cl	3.72
CC(=O)c1cc(Br)cc(F)c1OCC(=O)NC(C)C	-9.46
CCNC(=O)c1cn(C(C)(C)C)c2ncccc12	-1.28
O=C(NCCNS(=O)(=O)c1cc(F)cc(F)c1)c1ccoc1	-1.33
CC(CNCc1ccncc1)Oc1ccccn1 (stereo unspecified)	-1.71
c1ncc2c(n1)CN(Cc1nc(-c3ccsc3)no1)CC2	-4.77
Nc1cc2c(nn1)CCN(C(=O)c1csc(-c3cccs3)n1)C2	-1.32
CCc1ccc(S(=O)(=O)N2CCN(CCn3ccnc3)CC2)cc1	-8.81
Cc1nn(C)c(Cl)c1C1CCCN1Cc1ccc(C(N)=O)cc1 (stereo unspecified)	-3.69
CCN(Cc1nc(C2CC2)no1)Cc1ccc(C#N)cc1F	3.82
CCc1nc(C2CCCN2CC(=O)Nc2nnc(C)s2)no1 (stereo unspecified)	-1.73

Structure (SMILES)	cytotoxicity at 10 µM [%]
O=C(N[C@H]1CCCC[C@@H]1O)c1ccc2nc(-c3ccccc3)[nH]c2c1	0.822
O=C(Nc1ccccc1)c1ccc2c(c1)C1(CCCCC1)CN2	-31.5
C1CC(NCc2nnc(C3CC3)o2)CN(Cc2noc(C3CC3)n2)C1 (stereo unspecified)	-19
Cc1cc(CN(C)C(=O)NCc2ccnc(OC3CCCC3)c2)no1	9.52
COc1c(CNC(c2cccc(F)c2)c2nccn2C)c(C)nn1C (stereo unspecified)	-9.19
O=C(c1c[nH]c(=O)[nH]1)N1CCCC2(CCC(=O)N(C3CCCC3)C2)C1 (stereo unspecified)	-3.74
Cc1cc(NCCN2CCNC2=O)nc2cc3c(cc12)CCC3	2.97
CN(Cc1nncn1-c1cccc(C(F)(F)F)c1)S(C)(=O)=O	3.01
CN1CCN(C(=O)c2cnc3c(cnn3C3CCCC3)c2)CC1	-14.6
CCn1nc(CC(C)C)cc1C(=O)NCc1c(C)cc(C)nc1OC	1.66
CCC[C@@H]1CN(Cc2ccc(N(C)C)nc2)C[C@H]1N(C)C	-15.1
O=C(c1cccc(-c2ncc[nH]2)c1)N1CC[C@H](CO)[C@@H](O)C1	-0.462
c1ccc2cc(OCCCN3CCn4c(nnc4C4CC4)C3)ccc2c1	-11.3
Cc1cc(C)nc(NCCSc2cnn[nH]2)n1	3.22
Fc1ccc(-c2noc(C3COCCO3)n2)cc1F (stereo unspecified)	-1.21
CCn1cc(CN2CCCN(C(=O)C3(C#N)CCCCC3)CC2)cn1	-53.5
Cc1nn(C)c(C)c1CCC(=O)N(C)Cc1ccc2nsnc2c1	-1.62
O=C(Nc1cnccn1)[C@@H]1CC[C@@H]2[C@@H](CCN2Cc2nccs2)O1	-136
CN(Cc1ccc(Cl)s1)C(=O)NCCN1CCCCCC1=O	-0.509
COc1cccc(CN2CCC3(CCN(C(=O)[C@H]4CCCO4)CC3)C2)c1	6.57
COCC(=O)N1CC[C@]2(O)CCN(C(=O)CCc3ccsc3)C[C@@H]2C1	0.689
CC(C(=O)N(Cc1ccc(F)cc1)CC(F)(F)F)S(C)(=O)=O (stereo unspecified)	14.7
O=C(N1CCOCC1)N1CCC2(CC1)CN(c1ccccn1)CCO2	-78.2

Structure (SMILES)	cytotoxicity at 10 µM [%]
O=C(NCC1CC1)C1CCC2(CCN(C(=O)c3cccs3)CC2)O1 (stereo unspecified)	-0.979
CNC(=O)c1cc2c(nc1NCC1CC1)CCNCC2	-0.966
O=C(C[S+]([O-])Cc1csc(C2CCCC2)n1)NC1CCCC1 (stereo unspecified)	-38.2
CCS(=O)(=O)N1CCC2(CN(C(=O)c3cscn3)C2)C1	10.8
CCC(C(=O)NC1CCCCC1)n1ccc2ncccc2c1=O (stereo unspecified)	2.17
CC(C)NC(=O)NCCn1nc(C(F)(F)F)n(C)c1=O	-0.173
Nc1ncnc2c1ncn2[C@H]1CCN(Cc2ccsc2)CC[C@@H]1O	-4.25
O=C(CCc1nccs1)N1CCC(C(=O)O)(c2ccccc2)CC1	1.75
CCn1cc(Cl)c(C(=O)NCCOC)n1	7.05
CCO[C@H]1C[C@@H](O)C12CCN(C1CCN(c3ccccc3)CC1)CC2	4.24
Cn1ccnc1C(=O)NC[C@@H]1OC[C@H]2CN(CC3CC3)CC[C@H]21	-115
CS(=O)(=O)NCc1ncn2c1CN(CCN1CCCC1)CCC2	-74.9
Cn1c(=O)[nH]c(=O)n2c(CC(=O)Nc3c(Cl)cccc3Cl)cnc12	8.52
O=c1[nH]c2nc(NCC3CCCO3)ncc2c(=O)n1-c1ccc(F)cc1 (stereo unspecified)	-5.89
Cc1nnc(SCC(=O)c2cc3c(cc2Cl)NC(=O)C3)s1	5.42
COc1ccc(-c2nccn2CCN2CCCCC2)c(OC)c1OC	4.74
COc1nc2ccn(CCc3cnccn3)c(=O)c2cc1C#N	54.1
CCn1nccc1CNC(=O)C1CCCCC1	-0.488
Cc1cc(C2CCN(S(=O)(=O)c3cn(C)cn3)CC2)ccn1	-32.6
